{
  "source": "PubChem BioAssay AID504348",
  "about": "(Broad Institute, 2011)",
  "note": "Inconclusive results are not listed. Calls of active or inactive are those of the source.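 The calls were made as follows: active = dose curve reaching 10% of the positive control caspase signal at or below the top valid dose; inconclusive = no clear call, values can overlap the other calls; inactive = reverse-direction response, or no crossing within range.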",
  "data": [
    {"test": "caspase activation in Mcl1-dependent HMC 1-8 cells, dose response, counter-screen for A1 inhibitor project, cell-based, luminescence, dry powder, set 3 (AID 504348)", "conditions": "caspase-Glo luminescence, 4 h; series mostly up to 35 µM", "outline": "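Assay system: HMC 1-8 human cancer cells, low A1, Mcl1-dependent | Input: 2500 cells per well | Buffer or medium: RPMI-1640 growth medium with 10% FBS | Dosing: Compound added by pin transfer | Times: 4 h compound exposure, 37 °C, plus 1 h room-temperature detection | Measured by: CaspaseGlo luminescence | Read-out: Caspase activation from luminescent signal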", "values": [
      {"smiles": "COc1ccc(CCNc2nc(N3CCCC3)nc(N3CCCC3)n2)cc1OC", "outcome": "inactive"},
      {"smiles": "COCCn1c(=O)c([N+](=O)[O-])c(Sc2ccc(C)cc2)c2ccccc21", "outcome": "inactive"},
      {"smiles": "O=C(COc1ccc(Cl)cc1Cl)NNc1nc(N2CCOCC2)nc(N2CCOCC2)n1", "outcome": "inactive"},
      {"smiles": "CCn1c(=O)c([N+](=O)[O-])c(Sc2ccc(C)cc2)c2ccccc21", "outcome": "inactive"},
      {"smiles": "COc1nc2ccccc2c(Sc2ccc(C)cc2)c1[N+](=O)[O-]", "outcome": "inactive"},
      {"smiles": "COc1ccc(N2CCN(c3nc(NCCc4ccc(OC)c(OC)c4)nc(N4CCOCC4)n3)CC2)cc1", "outcome": "inactive"},
      {"smiles": "Cc1ccc(Sc2c([N+](=O)[O-])c(=O)n(Cc3ccccc3)c3ccccc23)cc1", "outcome": "inactive"},
      {"smiles": "Cn1c(=O)c(Sc2ccccn2)c(Sc2ccccn2)c2ccccc21", "outcome": "inactive"},
      {"smiles": "C/C(=N\\Nc1nc(N2CCCCC2)nc(N2CCCCC2)n1)c1ccc(F)cc1", "outcome": "inactive"},
      {"smiles": "COc1ccc(CCNc2nc(N3CCOCC3)nc(N3CCOCC3)n2)cc1OC", "outcome": "inactive"},
      {"smiles": "O=c1[nH]c2ccccc2c(Cl)c1[N+](=O)[O-]", "outcome": "inactive"}
    ]}
  ]
}
